The target in this test is Monoacylglycerol lipase ABHD6 (Mus musculus) (UniProt Q8R2Y0). In words: brain ABHD6 inhibition after oral dosing, late-stage follow-up, in vivo study for DAGLb inhibitor project, gel-based competitive ABPP, fluorescence, mouse, set 2 (AID 602343). Particulars: stronger effect = higher value. In a few lines:
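Assay system: mouse brain membrane ABHD6, in vivo dosing. Quantity: brain membrane protein at 1 mg/mL. Repeats: one replicate per group. Evaluation: % inhibition vs vehicle. Measured by: SDS-PAGE with in-gel fluorescence, band integrated optical density. Timing: Brains taken 4 h post-dose, probe labeling 30 min at 37 °C.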

[1] abbreviates: dose or concentration not given here.
[2] abbreviates: measured here: inhibition at 1 mg/kg p.o.
The mark [3] stands for this setting: measured here: inhibition at 5 mg/kg p.o.

The values below come from PubChem BioAssay AID602343 (The Scripps Research Institute Molecular Screening Center, 2012).

Monoacylglycerol lipase ABHD6 (Mus musculus), sequence (Q8R2Y0 whole entry, looked up): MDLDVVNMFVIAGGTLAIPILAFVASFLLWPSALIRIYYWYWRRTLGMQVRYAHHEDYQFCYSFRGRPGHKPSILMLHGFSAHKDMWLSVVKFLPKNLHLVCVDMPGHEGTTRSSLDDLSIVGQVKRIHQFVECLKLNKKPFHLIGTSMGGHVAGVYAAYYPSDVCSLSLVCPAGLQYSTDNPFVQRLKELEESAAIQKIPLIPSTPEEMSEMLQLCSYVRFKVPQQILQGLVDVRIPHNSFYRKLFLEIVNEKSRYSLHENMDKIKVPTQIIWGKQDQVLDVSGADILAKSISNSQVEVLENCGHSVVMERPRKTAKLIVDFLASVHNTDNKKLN

Regarding `COc1ccccc1-c1ccc(-c2cn(C(=O)N3CCCCC3Cc3ccccc3)nn2)cc1` (centres undefined), the inhibition by setting is: under setting [1], 99%; under setting [2], 30%; under setting [3], 95%.

As for `O=C(N1CCCCC1Cc1ccccc1)n1cc(-c2ccc(-c3ccccc3)cc2)nn1` (centres undefined), the inhibition was 100% under setting [1], 0% under setting [2] and 99% under setting [3].

As for `COc1ccc(-c2ccc(-c3cn(C(=O)N4CCCCC4c4ccccc4)nn3)cc2)cc1` (centres undefined), the inhibition under setting [1] is 99%, the inhibition under setting [2] was determined as 55% and the inhibition under setting [3] stood at 55%.

The term inhibition denotes the relative decrease from the control value, in per cent.
